In ChEMBL document CHEMBL1141901, “1-Aryl-4,6-diamino-1,2-dihydrotriazine as antimalarial agent: a new synthetic route” (Bioorg Med Chem Lett, 2005):

How the values were obtained:
[1] = Inhibitory concentration against cycloguanil sensitive Plasmodium falciparum FJB-D9; type: functional
How it was run: (§1)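 P. falciparum field isolates (collected from patients, 1990) grown in RPMI 1640 lacking p-aminobenzoic acid and folic acid, with 25 mM HEPES, bicarbonate and 10% human AB+ serum. Compounds tested over 0.0005–100 range, 30 h at 37 °C in candle jar. Schizonts (≥8 nuclei) per 200 asexual parasites counted microscopically in duplicate wells. Inhibition as (1 − Nt/Nc)×100. IC50/IC90 taken from these values.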

Plasmodium falciparum [2] = assay: Inhibitory concentration sensitive Plasmodium falciparum FJB-D9; type: functional; how it was run: as §1
Plasmodium falciparum [3] = assay: Inhibitory concentration against Plasmodium falciparum
[4] = as above

Structure (SMILES)	IC50 [1]	IC90 (Plasmodium falciparum [2])	IC90 (Plasmodium falciparum [3])	IC50 [4]
CCc1nc(N)nc(N)c1-c1ccc(Cl)cc1 [PYRIMETHAMINE]	0.0016 µM	0.006 µM	0.028 µM	0.005 µM
NC1=NCN(c2ccccn2)C(N)=N1	618 µM	–	–	629 µM
Cc1ccc(N2CN=C(N)N=C2N)cc1	584 µM	–	–	501 µM
NC1=NCN(c2ccc(F)c(Cl)c2)C(N)=N1	17.3 µM	47.6 µM	49.5 µM	14.7 µM
NC1=NC(c2ccccc2)N(c2ccccn2)C(N)=N1 (stereo unspecified)	81 µM	–	–	52.9 µM
NC1=NC(c2ccccc2)N(c2ccc(F)c(Cl)c2)C(N)=N1 (stereo unspecified)	87.6 µM	–	–	81.9 µM
